Test results from ChEMBL document CHEMBL5696442, “Discovery of type II inhibitors of TGFβ-activated kinase 1 (TAK1) and mitogen-activated protein kinase kinase kinase kinase 2 (MAP4K2)” (J Med Chem, 2015).
The source made the active and inactive calls. No cut-off for these calls is given here.

Assays:
[1] = Inhibition of IL-1 induced p38 MAPK phosphorylation level in wild type mouse MEF cells at 500 nM incubated for 1 hr followed by IL-1 stimulation by Western blot analysis relative to control; format: functional
[2] = target: Tyrosine-protein kinase ABL2 (Homo sapiens, UniProt P42684); experiment: Inhibition of ARG Lys1 labeling site in human A-375 cells at 5 uM by KiNativ Profiling analysis relative to control; format: cell-based
Outline: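 Intact A375 melanoma cells were treated with compound at 5 or 0.5 μM, then lysed. Lysate kinases were labeled with a lysine-reactive ATP or ADP-biotin probe (KiNativ). Inhibition is read as protection of each kinase labeling site from probe labeling.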

[3] = target: Ribosomal protein S6 kinase alpha-3 (Homo sapiens) (UniProt P51812); experiment: Inhibition of RSK2 domain2 Lys2 labeling site in human A-375 cells at 0.05 uM by KiNativ Profiling analysis relative to control; format: cell-based
Chain of Ribosomal protein S6 kinase alpha-3 (Homo sapiens) (P51812 whole entry, the tested form may be a part): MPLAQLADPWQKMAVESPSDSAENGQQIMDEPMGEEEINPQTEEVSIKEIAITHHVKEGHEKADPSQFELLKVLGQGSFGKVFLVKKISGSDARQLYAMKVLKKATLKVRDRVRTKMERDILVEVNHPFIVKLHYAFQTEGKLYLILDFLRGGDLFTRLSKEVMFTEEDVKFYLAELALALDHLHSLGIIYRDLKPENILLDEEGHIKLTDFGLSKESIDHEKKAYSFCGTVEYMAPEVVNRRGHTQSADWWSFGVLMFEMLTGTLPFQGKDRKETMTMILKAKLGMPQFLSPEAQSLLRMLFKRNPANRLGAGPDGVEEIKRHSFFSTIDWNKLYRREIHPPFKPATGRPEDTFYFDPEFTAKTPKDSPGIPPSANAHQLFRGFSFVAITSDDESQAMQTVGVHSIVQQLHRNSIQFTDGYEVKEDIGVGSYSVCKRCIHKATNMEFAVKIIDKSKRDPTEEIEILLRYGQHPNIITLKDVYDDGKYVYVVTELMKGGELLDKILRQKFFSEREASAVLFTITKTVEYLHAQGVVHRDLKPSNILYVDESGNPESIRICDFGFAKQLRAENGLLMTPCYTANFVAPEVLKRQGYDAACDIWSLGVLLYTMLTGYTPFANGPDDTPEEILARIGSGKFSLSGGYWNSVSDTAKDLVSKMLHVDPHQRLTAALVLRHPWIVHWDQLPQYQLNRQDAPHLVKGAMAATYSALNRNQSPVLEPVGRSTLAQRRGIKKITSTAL

[4] = target: Serine/threonine-protein kinase Nek7 (Homo sapiens) (UniProt Q8TDX7); experiment: Inhibition of NEK7 Lys2 labeling site in human A-375 cells at 0.05 uM by KiNativ Profiling analysis relative to control; format: cell-based
Chain of Serine/threonine-protein kinase Nek7 (Homo sapiens) (Q8TDX7 whole entry, looked up): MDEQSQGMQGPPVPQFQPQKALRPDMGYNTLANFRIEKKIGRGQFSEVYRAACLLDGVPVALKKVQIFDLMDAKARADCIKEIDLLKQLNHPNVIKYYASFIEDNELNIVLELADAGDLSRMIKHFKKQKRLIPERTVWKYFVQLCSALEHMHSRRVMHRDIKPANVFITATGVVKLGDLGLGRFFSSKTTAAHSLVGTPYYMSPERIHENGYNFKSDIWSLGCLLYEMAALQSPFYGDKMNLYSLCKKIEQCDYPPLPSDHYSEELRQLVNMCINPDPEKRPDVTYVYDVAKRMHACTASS

[5] = target: MAP/microtubule affinity-regulating kinase 3 (Homo sapiens) (UniProt P27448); experiment: Inhibition of MARK3 Lys1 labeling site in human A-375 cells at 0.05 uM by KiNativ Profiling analysis relative to control; format: cell-based
Chain of MAP/microtubule affinity-regulating kinase 3 (Homo sapiens) (P27448 whole entry, looked up): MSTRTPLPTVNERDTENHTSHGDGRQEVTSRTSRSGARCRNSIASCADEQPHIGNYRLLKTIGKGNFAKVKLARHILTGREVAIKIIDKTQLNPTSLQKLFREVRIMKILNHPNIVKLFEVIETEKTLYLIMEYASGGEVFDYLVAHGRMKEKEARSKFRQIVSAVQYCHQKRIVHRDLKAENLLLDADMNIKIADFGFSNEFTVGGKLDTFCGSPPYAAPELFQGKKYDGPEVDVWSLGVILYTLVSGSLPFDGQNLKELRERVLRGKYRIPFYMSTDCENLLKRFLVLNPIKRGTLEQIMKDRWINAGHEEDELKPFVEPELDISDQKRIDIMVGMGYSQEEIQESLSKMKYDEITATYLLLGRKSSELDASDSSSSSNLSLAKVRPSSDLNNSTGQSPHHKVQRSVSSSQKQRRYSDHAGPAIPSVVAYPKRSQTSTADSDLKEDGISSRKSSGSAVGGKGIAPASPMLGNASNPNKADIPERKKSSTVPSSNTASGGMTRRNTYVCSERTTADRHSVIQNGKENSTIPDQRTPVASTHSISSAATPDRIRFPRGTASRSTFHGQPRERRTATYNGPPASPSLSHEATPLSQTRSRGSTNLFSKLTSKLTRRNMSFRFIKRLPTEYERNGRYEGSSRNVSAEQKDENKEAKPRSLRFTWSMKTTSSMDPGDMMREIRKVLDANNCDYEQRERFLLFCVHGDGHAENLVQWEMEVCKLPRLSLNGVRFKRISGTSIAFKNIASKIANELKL

[6] = target: Tyrosine-protein kinase ABL1 (Homo sapiens, UniProt P00519); experiment: Inhibition of ABL (unknown origin) ACT labeling site by KiNativ Profiling analysis
[7] = target: Misshapen-like kinase 1 (Homo sapiens) (UniProt Q8N4C8); experiment: Inhibition of ZC3 Lys2 labeling site in human A-375 cells at 0.5 uM by KiNativ Profiling analysis relative to control; format: cell-based
Chain of Misshapen-like kinase 1 (Homo sapiens) (Q8N4C8 whole entry, looked up): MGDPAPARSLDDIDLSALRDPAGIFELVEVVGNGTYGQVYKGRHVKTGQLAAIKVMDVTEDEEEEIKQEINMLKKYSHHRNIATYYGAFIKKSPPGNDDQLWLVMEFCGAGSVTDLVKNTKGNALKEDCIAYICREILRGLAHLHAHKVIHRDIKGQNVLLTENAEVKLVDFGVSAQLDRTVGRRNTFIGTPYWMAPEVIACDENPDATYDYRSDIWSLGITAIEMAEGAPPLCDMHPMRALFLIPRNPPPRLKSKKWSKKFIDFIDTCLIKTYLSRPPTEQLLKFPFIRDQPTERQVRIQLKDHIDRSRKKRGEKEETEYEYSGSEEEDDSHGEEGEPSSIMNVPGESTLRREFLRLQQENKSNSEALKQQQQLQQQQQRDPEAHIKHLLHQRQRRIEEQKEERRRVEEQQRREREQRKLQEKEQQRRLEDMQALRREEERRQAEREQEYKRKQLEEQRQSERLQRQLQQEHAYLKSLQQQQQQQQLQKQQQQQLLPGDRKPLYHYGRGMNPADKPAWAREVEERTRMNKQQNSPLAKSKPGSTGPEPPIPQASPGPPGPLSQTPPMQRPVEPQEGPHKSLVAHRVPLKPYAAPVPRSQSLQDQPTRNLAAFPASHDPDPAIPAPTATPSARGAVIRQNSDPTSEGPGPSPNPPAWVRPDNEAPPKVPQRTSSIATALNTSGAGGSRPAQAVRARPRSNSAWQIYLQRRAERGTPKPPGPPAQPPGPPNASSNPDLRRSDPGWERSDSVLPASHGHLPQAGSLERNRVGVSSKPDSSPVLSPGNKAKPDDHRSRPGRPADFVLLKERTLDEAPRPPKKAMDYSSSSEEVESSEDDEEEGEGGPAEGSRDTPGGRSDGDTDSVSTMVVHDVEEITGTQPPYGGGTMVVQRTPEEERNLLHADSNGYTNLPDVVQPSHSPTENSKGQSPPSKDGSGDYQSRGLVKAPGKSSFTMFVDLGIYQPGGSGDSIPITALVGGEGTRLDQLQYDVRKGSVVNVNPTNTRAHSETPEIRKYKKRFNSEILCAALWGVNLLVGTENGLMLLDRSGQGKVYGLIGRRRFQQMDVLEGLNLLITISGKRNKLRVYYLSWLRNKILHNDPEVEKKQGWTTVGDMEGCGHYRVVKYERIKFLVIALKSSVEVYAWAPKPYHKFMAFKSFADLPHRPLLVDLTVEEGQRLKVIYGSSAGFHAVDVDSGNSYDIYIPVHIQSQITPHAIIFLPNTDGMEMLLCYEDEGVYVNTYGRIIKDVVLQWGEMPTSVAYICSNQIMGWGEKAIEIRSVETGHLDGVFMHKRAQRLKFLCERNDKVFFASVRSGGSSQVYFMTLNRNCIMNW

[8] = target: TRAF2 and NCK-interacting protein kinase (Homo sapiens) (UniProt Q9UKE5); experiment: Inhibition of ZC2/TNIK Lys1 labeling site in human A-375 cells at 5 uM by KiNativ Profiling analysis relative to control; format: cell-based
Chain of TRAF2 and NCK-interacting protein kinase (Homo sapiens) (Q9UKE5 whole entry, looked up): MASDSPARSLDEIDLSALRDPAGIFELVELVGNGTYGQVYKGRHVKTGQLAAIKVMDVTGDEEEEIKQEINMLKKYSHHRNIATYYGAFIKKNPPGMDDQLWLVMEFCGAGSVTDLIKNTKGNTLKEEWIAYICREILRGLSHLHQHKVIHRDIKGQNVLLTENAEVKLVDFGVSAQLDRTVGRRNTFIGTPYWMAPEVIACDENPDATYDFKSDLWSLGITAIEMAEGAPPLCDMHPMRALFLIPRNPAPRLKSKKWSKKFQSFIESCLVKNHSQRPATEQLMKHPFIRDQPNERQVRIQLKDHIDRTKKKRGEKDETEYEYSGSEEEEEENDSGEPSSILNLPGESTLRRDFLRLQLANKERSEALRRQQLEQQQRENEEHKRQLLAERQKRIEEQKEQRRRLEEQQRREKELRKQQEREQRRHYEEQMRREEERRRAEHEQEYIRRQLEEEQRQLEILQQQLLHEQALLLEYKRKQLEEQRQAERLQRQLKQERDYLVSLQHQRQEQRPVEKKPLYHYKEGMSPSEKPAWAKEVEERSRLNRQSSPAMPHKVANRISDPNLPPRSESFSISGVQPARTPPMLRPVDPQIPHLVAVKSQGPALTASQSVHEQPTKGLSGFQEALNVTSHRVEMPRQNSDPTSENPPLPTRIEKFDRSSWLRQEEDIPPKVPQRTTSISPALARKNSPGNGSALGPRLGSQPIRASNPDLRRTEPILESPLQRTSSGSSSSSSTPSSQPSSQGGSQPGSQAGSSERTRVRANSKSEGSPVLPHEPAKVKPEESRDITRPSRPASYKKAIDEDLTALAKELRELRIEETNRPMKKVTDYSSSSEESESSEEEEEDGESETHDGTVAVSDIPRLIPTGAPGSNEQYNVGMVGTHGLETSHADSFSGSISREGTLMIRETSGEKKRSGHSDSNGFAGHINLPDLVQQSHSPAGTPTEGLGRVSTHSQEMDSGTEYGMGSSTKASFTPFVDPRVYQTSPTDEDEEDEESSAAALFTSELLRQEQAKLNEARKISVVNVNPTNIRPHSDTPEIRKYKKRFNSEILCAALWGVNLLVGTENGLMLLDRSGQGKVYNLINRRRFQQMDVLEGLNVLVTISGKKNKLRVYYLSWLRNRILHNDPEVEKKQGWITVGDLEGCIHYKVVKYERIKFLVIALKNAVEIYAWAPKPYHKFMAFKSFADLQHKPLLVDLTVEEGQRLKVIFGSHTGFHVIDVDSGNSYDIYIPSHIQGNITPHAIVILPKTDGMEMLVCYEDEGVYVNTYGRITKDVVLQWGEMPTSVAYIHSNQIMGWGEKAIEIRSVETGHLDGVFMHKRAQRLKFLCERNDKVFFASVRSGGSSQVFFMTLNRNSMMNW

[9] = target: Cyclin-dependent kinase 16 (Homo sapiens) (UniProt Q00536); experiment: Inhibition of PCTAIRE1 Lys1 labeling site in human A-375 cells at 5 uM by KiNativ Profiling analysis relative to control; format: cell-based
Chain of Cyclin-dependent kinase 16 (Homo sapiens) (Q00536 whole entry): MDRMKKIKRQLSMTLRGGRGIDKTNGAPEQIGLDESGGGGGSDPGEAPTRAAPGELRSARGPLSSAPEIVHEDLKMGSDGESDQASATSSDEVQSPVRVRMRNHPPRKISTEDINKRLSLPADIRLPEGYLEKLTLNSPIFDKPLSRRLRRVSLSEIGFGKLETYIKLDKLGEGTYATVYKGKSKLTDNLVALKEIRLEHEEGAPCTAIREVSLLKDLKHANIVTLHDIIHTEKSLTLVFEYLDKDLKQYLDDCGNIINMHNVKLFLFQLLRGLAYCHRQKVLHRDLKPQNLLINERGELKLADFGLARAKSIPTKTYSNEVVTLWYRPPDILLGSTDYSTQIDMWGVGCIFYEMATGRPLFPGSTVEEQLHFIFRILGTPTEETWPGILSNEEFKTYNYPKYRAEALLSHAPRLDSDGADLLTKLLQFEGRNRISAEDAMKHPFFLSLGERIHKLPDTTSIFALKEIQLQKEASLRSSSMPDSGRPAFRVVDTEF

[10] = target: T1, Serine/threonine-protein kinase Chk1 (Homo sapiens) (UniProt O14757); experiment: Inhibition of CHK1 Lys2 labeling site harbouring DIKPENLLLDERDNLK in human A-375 cells at 0.05 uM by KiNativ Profiling analysis relative to control; format: cell-based
T1 sequence (whole entry): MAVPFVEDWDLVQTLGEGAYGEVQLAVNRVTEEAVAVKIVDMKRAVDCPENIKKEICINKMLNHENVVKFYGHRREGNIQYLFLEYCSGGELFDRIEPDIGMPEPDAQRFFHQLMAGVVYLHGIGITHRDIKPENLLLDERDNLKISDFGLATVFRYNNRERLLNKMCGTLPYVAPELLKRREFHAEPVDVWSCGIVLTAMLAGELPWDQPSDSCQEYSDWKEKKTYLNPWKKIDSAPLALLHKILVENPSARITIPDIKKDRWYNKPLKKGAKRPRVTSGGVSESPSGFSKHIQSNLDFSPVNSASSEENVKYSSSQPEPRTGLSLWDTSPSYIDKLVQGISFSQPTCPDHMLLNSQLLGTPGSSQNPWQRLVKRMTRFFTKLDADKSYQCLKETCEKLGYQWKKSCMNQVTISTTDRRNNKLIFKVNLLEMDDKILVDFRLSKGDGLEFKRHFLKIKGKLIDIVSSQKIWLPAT

[11] = target: T2, Serine/threonine-protein kinase TBK1 (Homo sapiens) (UniProt Q9UHD2); experiment: Inhibition of TBK1 Lys1 labeling site in human A-375 cells at 0.5 uM by KiNativ Profiling analysis relative to control; format: cell-based
T2 sequence (whole entry): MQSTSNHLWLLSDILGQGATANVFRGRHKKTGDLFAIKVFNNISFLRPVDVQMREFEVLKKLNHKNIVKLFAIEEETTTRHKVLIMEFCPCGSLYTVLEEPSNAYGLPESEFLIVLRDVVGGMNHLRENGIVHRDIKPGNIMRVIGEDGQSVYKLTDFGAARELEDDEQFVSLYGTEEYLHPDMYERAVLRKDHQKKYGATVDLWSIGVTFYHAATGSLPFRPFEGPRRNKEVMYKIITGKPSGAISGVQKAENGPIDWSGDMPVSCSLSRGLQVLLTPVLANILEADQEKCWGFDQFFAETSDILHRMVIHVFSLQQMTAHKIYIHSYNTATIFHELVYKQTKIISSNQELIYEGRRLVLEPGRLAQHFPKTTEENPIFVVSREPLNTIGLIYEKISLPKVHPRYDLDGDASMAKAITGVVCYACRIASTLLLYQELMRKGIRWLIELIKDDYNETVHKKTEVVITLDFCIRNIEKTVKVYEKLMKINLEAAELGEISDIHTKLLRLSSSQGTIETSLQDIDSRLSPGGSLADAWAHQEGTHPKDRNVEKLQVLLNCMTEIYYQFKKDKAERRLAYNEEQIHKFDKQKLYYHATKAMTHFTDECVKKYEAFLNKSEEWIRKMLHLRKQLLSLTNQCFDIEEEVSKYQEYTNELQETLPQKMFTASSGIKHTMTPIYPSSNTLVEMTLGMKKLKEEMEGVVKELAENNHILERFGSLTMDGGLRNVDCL

[12] = target: Serine/threonine-protein kinase mTOR (Homo sapiens) (UniProt P42345); experiment: Inhibition of FRAP ATP labeling site in human Huh-7 cells at 1 uM by KiNativ Profiling analysis relative to control; format: cell-based

Row | Structure (SMILES) | inhibition at 0.5 µM [1] [%] | inhibition [2] [%] | inhibition [3] [%] | inhibition [4] [%] | inhibition [5] [%] | IC50 [6] [nM] | inhibition [7] [%] | inhibition [8] [%] | inhibition [9] [%] | inhibition [10] [%] | inhibition [11] [%] | inhibition [12]
1 | CNc1cc(Oc2cc(C(=O)Nc3cc(-n4cnc(C)c4)cc(C(F)(F)F)c3)ccc2C)ncn1 | 50 |  |  |  |  |  |  |  |  |  |  | 
2 | CCN1CCN(Cc2ccc(NC(=O)c3ccc(C)c(Oc4ccnc5[nH]ccc45)c3)cc2C(F)(F)F)CC1 |  | 86.8 | 2.2 | 10.6 | -4.5 | 75.2 | 70.8 | > 95 | 72.6 | 47.1 | 17.1 | inactive
3 | CCN1CCN(Cc2ccc(NC(=O)c3ccc(C)c(/C=C/c4cnc5[nH]ccc5c4OC)c3)cc2C(F)(F)F)CC1 |  | > 90 | 0.3 | 5.8 | 16 | 51.5 | 48.1 | > 95 | 32.1 | 2.9 | 28.7 | 
4 | CNc1cc(Oc2cc(C(=O)Nc3cc(N4CCN(C)CC4)cc(C(F)(F)F)c3)ccc2C)ncn1 | 50 |  |  |  |  |  |  |  |  |  |  | 26.5%
